Pyk2 oligo antag: antagonists of human Pyk2 oligomerization; z-score (the deposit names both 25 µM and 10 µM); AID 1347419; Q293 cells, Pyk2 FERM NanoBiT luminescence; active compounds read low; Q14289; 0.83% of 99,000 active;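 active = Z-score of -3 or lower, scaled per plate to the spread of control and sample wells; inactive = z-score above -3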;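 also: negative z-score means lost luminescence so less FERM oligomerization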
Target sequence (Q14289 whole entry, looked up): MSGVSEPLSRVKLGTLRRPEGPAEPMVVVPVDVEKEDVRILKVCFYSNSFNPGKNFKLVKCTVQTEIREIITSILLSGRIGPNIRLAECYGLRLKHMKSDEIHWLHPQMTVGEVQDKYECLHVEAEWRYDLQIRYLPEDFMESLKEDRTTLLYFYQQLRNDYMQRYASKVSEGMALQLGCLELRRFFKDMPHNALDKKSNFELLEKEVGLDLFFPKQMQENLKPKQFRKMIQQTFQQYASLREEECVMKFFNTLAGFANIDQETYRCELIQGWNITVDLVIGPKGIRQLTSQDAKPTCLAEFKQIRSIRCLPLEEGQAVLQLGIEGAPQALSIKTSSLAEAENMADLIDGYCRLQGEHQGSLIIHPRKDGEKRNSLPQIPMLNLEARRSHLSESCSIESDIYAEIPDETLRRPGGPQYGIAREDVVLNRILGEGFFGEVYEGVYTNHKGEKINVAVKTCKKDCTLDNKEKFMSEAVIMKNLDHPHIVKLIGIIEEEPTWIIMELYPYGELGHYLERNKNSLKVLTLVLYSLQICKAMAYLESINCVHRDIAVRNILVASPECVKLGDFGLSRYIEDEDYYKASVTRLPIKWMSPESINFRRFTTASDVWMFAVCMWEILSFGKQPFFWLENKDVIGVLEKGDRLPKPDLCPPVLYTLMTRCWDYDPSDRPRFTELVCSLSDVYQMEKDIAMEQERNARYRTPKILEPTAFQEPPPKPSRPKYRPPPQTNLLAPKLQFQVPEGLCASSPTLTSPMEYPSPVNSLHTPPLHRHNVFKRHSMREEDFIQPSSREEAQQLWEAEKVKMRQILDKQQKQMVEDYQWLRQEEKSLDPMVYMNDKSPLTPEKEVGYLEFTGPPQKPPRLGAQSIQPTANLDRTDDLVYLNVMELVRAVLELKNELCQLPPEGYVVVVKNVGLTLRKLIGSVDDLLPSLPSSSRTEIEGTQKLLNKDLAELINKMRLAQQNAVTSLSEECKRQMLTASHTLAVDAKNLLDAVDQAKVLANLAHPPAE
Jurkat viability: reduces viability or proliferation of Jurkat cells. Jurkat E6.1 viability, ATP luminescence, 48 h. inhibition, % at 4 µM. 1.2% of 56,000 active. AID 463;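 active = inhibition above the mean inhibition of all tested compounds plus 3 SD, cut at about 28% in these data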
HUVEC inhibit: human endothelial cell proliferation inhibition; HUVEC proliferation, CellTiter-Glo luminescence, 72 h; active compounds read low; viability, % at 10 µM (by protocol); 1.1% of 86,000 active; AID 648;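 active = viability at or below 30%; inactive = viability above 30%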
Fibroblast inh: blocks proliferation of human lung fibroblasts; 1.1% of 85,000 active; AID 719; viability, % at 10 µM; LL 47 human lung fibroblast viability, ATP luminescence; active compounds read low;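 active = viability at or below 50% in the single dose screen; inactive = viability above 50%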;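 also: compound exposure lasted 72 h before the ATP readout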
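Material: human LL 47 lung fibroblast cells; quantity: 1,150 cells/well; medium: IMEM plus 15% FBS; doses: 0.1% DMSO in all compound wells; timing: overnight attachment after seeding, then 72 h compound exposure at 37 °C; detection: CellTiter-Glo luminescence; measure: % viability of median cell-only signal; controls: cell-only wells, no compound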
H69AR inhibit: blocks growth of human H69AR lung tumor cells | viability, % at 10 µM | H69AR lung tumor viability, ATP luminescence, 72 h; active compounds read low | 6% of 85,000 active;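 active = viability at or below 40%; inactive = viability above 40%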;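 also: multidrug resistant small cell line overexpressing MRP-1 efflux transporter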
F-actin modifier: cytoskeleton assembly modification; HUVEC TNFa F-actin phalloidin imaging, high content; inhibition, % at 2 µM; 0.18% of 91,000 active;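 active = inhibition above the batch mean plus 3 SD and confirmed as a hit by visual image inspection, cut at about 30% in these data, passing the limit was not always enough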
Hits are given with their value; - = inactive; . = not tested or not shown. Only some compounds are listed: those with a hit (about 6% of all), similar ones and a draw of the others.

SMILES	Pyk2 oligo antag	Jurkat viability	HUVEC inhibit	Fibroblast inh	H69AR inhibit	F-actin modifier
CCCCCCC(=O)N1CCN(c2cc3c(cc2F)c(=O)c(C(=O)O)cn3CC)CC1	-	.	-	-	27	-
O=C(C1COc2ccccc2O1)N1CCN(c2ccccc2)CC1 (centres undefined)	-	-	-	-	-	.
O=C(NOC(=O)c1ccccc1Cl)c1cccs1	-	.	-	-	-	-
O=C(c1cccc(F)c1F)N1CCCC1	-	.	-	-	-	-
CCCN1C=CC(=C2C(=O)c3ccccc3C2=O)C=C1	-	-	-	-	-	.
O=C(NCc1ccccc1)c1ccc(COCC(F)(F)F)o1	-	-	-	-	-	.
CCOc1ccc(S(=O)(=O)Nc2ccccc2SC)cc1	-	.	-	-	30.5	-
NC1=NC2(CCC(c3ccccc3)CC2)n2c(nc3ccccc32)N1 (centres undefined)	-	-	-	-	8.7	-
COc1nc(N/N=C/c2ccccc2F)nc(N2CCCCC2)n1	-	.	.	.	.	-
O=C(Nc1cccnc1)c1ccc(Oc2ccccc2)cc1	-	-	-	11	-	-
COc1ccc(OC)c(NC(=O)Nc2ccccc2C)c1	-	-	-	-	-	-
O=S1(=O)N=C(Oc2cccc3ccccc23)c2ccccc21	-	.	-	-	25	-
CCOc1ccc2nc(NC(=O)c3ccc(OC)c(S(=O)(=O)N4CCOCC4)c3)sc2c1	-3.72	.	-	-	-	-
CCOc1cccc(-c2nnc3sc(-c4ccco4)nn23)c1	-	.	-	-	-	.
COc1ccc(-c2cc(=O)[nH]c(NCc3ccccc3)n2)cc1	-	-	-	-	-	-
CC(=O)Cc1nsc(NC(=O)c2ccc(-c3ccc(Cl)cc3Cl)o2)n1	-	.	-	-	-	-
c1ccc(CNCc2ccc3c(c2)OCO3)nc1	-	.	-	-	-	-
CCCCCCn1c(NCC)nc2c1c(=O)n(C)c(=O)n2C	-	78	-	-	-	-
COC(=O)Nc1sc2c(c1C(=O)NC1CC1)CCCCCC2	-	.	-	-	-	-
COc1ccc(Oc2cn[nH]c2-c2ccc(O)cc2O)cc1	-3.5	-	-	-	-	-
N#CC(c1ccc(Cl)cc1)c1ccc(Cl)nn1 (centres undefined)	-	.	-	-	-	-
O=C(CCCc1nc(-c2ccc(Cl)cc2)no1)N1CCOCC1	-	-	-	-	-	-
CCN(CC)CC(=O)Nc1cc(C)c2c(=O)oc3ccccc3c2n1	.	-	-	-	-	.
O=C(Cc1sc(-c2ccccc2Cl)nc1-c1ccccc1)Nc1ccccc1	-	.	-	23.3	-	-
O=C(OCc1ccc(Cl)cc1Cl)c1ccncc1	-	.	.	.	.	-
SMILES	Pyk2 oligo antag	Jurkat viability	HUVEC inhibit	Fibroblast inh	H69AR inhibit	F-actin modifier
O=C(Nc1ccc(Cl)cc1)Nc1ccc2c(c1)N1CCN=C1S2	-	-	-	-	35	-
CCCNc1nc2c(c(=O)n(C)c(=O)n2C)n1CCc1ccccc1	-	-	-	-	-	-
CC(C)NS(=O)(=O)c1ccc(OCC(=O)N2CCCC2)cc1	-	.	-	-	-	.
Cc1cc(C)c(S(=O)(=O)n2ccc3ccccc32)c(C)c1	.	.	-	-	7.8	-
CC(=O)c1cccc(NS(=O)(=O)c2c(C)noc2C)c1	-	-	-	-	-	60
CCCCN(CCCC)S(=O)(=O)c1ccc2[nH]c(=O)[nH]c2c1	-	.	-	-	-	-
O=[N+]([O-])c1ccc(-n2nncc2-c2ccc(Cl)cc2)cc1	-	.	.	.	.	-
CCOC(=O)C(=CNc1ccc(C)cc1C)C(=O)OCC	-3.16	.	.	.	.	-
CCOC(=O)c1c(COc2ccccc2)oc2ccc(O)cc12	.	45.3	-	-	-	-
CCOC(=O)C(O)(CC(=O)c1ccc(OC)cc1)C(F)(F)F (centres undefined)	-	.	-	-	-	-
O=C(Cn1c(=O)oc2cc(S(=O)(=O)N3CCCC3)ccc21)Nc1cccc(C(F)(F)F)c1	-	-	-	-	38	-
Cc1nn(C(C)C(=O)NNC(=S)Nc2ccc(Cl)cc2)c(C)c1[N+](=O)[O-] (centres undefined)	-	.	.	.	.	-
CN(C)c1ccc(C(=O)c2ccc(O)cc2O)cc1	-	.	-	-	-	-
Cc1ccc2oc3nc(C)c(C(=O)Nc4cccc(C(F)(F)F)c4)cc3c(=O)c2c1	-	.	.	.	.	-
Cc1nc2ccccn2c1/C(O)=C1\C(=O)C(=O)N(CCCN(C)C)C1c1ccc(F)cc1 (centres undefined)	.	-	-	-	-	-
CCCCCC(=O)O[C@]1(C(C)=O)CC[C@H]2[C@@H]3CCC4=CC(=O)CC[C@]4(C)[C@H]3CC[C@@]21C	.	.	-	-	4.8	.
COc1ccc(S(=O)(=O)N(C)CC(=O)Nc2ccc(C(F)(F)F)cc2)cc1Cl	-	.	-	-	-	-
CNc1c([N+](=O)[O-])cnn1-c1ccc(Cl)cc1	-	.	.	.	.	50.0
O=c1ccc(/C=C/c2ccccc2)nn1Cc1ccccc1Cl	-	.	-	-	-	-
O=C(Nc1ccccc1-c1nc2ccccc2s1)c1ccc(Br)o1	-	.	-	-	15	-
O=C1CC(SC(=Nc2ccccc2)Nc2ccccc2)C(=O)N1c1cccc2ccccc12 (centres undefined)	-3	.	.	.	.	-
CN1CCN(c2ccccc2NC(=O)c2ccc(-c3ccc(Cl)cc3Cl)o2)CC1	-	.	5.8	-	31.6	-
O=C(NCCc1ccccc1)c1cccs1	-	.	-	-	-	-
Cc1ccc(-c2noc(-c3cccs3)n2)cc1	-	-	-	-	40	.
COc1cc2c(cc1NC(=O)CN(C)Cc1nc3ccccc3c(=O)[nH]1)oc1ccccc12	-3.4	-	-	-	-	.
SMILES	Pyk2 oligo antag	Jurkat viability	HUVEC inhibit	Fibroblast inh	H69AR inhibit	F-actin modifier
CCOC(=O)Cc1c(C)nc2c(-c3ccccc3)c(C)[nH]n2c1=O	-	.	-	-	-	-
CCc1nc2sc3c(c2c(=O)n1NC(=O)CCl)CCCC3	-	.	-	-	12	-
Cc1ccc(C(=O)CCNc2ccc(F)c(Cl)c2)o1	-	83.0	-	-	-	.
COc1ccc(S(=O)(=O)NCc2ccncc2)cc1OC	-	-	-	.	-	.
CC(C)Oc1ccc(C2CC(=O)N(c3ccc(N(C)C)cc3)C2=O)cc1 (centres undefined)	-4.2	.	-	-	-	-
O=C1CC(c2ccccc2)C(C(=O)Nc2ccccc2F)N1 (centres undefined)	.	-	-	-	-	.
COc1cc2c(cc1NC(=O)C1CCCO1)oc1ccccc12 (centres undefined)	-	-	-	-	35	-
Cc1ccc2c(c1)nnn2C1CCN(S(=O)(=O)c2ccc(C(=O)N(C)C3CCCCC3)cc2)CC1	-	-	-	-	31.6	.
CCC(C)n1c(NC(=O)c2ccccc2)c(C#N)c2nc3ccccc3nc21 (centres undefined)	-	.	-	-	2.9	-
COC(=O)c1cn(CC(=O)N2CCCCCC2)c2ccccc12	-	-	-	-	-	-
N#C/C(=C\c1ccc[nH]1)S(=O)(=O)c1ccccc1	-	-	-	-	-	-

Screening results as filed in PubChem BioAssay.
